Tests used:
Canis familiaris [1] = organism: Canis familiaris; test: In vitro electrophysiological activity in isolated canine cardiac Purkinje fibers using standard microelectrode technique; assay type: functional, Canis lupus familiaris, Purkinje fiber
Method in brief: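 Canine cardiac Purkinje fibers studied with standard intracellular microelectrodes. C20APD95 is the concentration raising action potential duration at 95% repolarization by 20% over control. Reported as the log mean of n experiments with the range.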

[2] = biological target: Beta-2 adrenergic receptor (Canis lupus familiaris, UniProt P54833); test: In vitro Beta-2 adrenergic receptor affinity in partially purified membrane fractions from canine lung tissue using […]dihydroalprenolol (4.5 nM); assay type: cell membranes
Mustela putorius furo [3] = organism: Mustela putorius furo; test: In vitro contractile function in isolated ferret papillary muscle at 10 uM.; assay type: functional, Muscle tissue
Method in brief: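 Isolated ferret papillary muscle exposed to drug at 10 μM. Read-out is percent change in contractile force from the control value. Reported as the average of n experiments with the range.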

Canis familiaris [4] = test: In vivo isoproterenol response in conscious dogs at 3.0 mg/kg; assay type: functional, Canis lupus familiaris
Method in brief: (§1)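 Conscious mongrel dogs (n = 4) with lead II ECG. Isoproterenol given iv (0.04, 0.08, 0.16 µg/kg) before and after cumulative compound doses of 0.3–10.0 mg/kg. Percent change from the control heart-rate response to 0.08 µg/kg isoproterenol, ± SEM.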

[5] = biological target: Phosphodiesterase; PDE3 & PDE4 (Homo sapiens) (UniProt P27815+Q14432+Q08499+Q07343+Q13370+Q08493); test: Inhibition of canine cardiac particulate cAMP phosphodiesterase; assay type: protein assay; conditions: Canis lupus familiaris; target entry is the homologue from another species; concentration not given here
Method in brief: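 Particulate cAMP phosphodiesterase fraction from dog heart; inhibition measured at 100 μM.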

Canis familiaris [6] = test: In vivo left ventricular contractility change in anesthetized dog at 30 mg/kg; assay type: functional, Canis lupus familiaris, Heart left ventricle
Method in brief: (§2)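 Pentobarbital-anesthetized mongrel dogs, 30 min stabilization. Cumulative iv doses of 3, 10 and 30 mg/kg, each over 5 min, monitored every 5 min for 15 min. Percent change ± SEM from control at 15 min after the 30 mg/kg dose; n = 4.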

Canis familiaris [7] = test: In vivo coronary flow in anesthetized dog at 30 mg/kg; assay type: functional, Canis lupus familiaris; method in brief: as §2
Canis familiaris [8] = test: In vivo efficacy against halothane/epinephrine induced arrhythmias in 4 anesthetized dogs at 0.3 mg/kg; assay type: functional, Canis lupus familiaris
Method in brief: (§3)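 Mongrel dogs under thiopental, ventilated with 1.5 vol% halothane in O2. After 15–30 min stabilization, drug given iv over 10 min. After 20 min equilibration, epinephrine infused at 1.5 µg/kg/min for 15 min. Effective if SVT/VF could not be induced.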

Canis familiaris [9] = test: In vivo heart rate in anesthetized dog at 30 mg/kg; assay type: functional, Canis lupus familiaris; method in brief: as §2
Canis familiaris [10] = test: In vivo isoproterenol response in conscious dogs at 10.0 mg/kg; assay type: functional, Canis lupus familiaris; method in brief: as §1
Canis familiaris [11] = test: In vivo PES efficacy in conscious dogs (iv); assay type: functional; conditions: Canis lupus familiaris, read-out: MED
Method in brief: (§4)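 Mongrel dogs with surgically produced occlusion/reperfusion infarction, studied conscious 3–8 days later. Two control arrhythmias induced by programmed electrical stimulation before iv drug; SVT ended by burst pacing, VF by DC countershock. Counted effective if noninducible after drug.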

Canis familiaris [12] = test: In vivo cardiac output in anesthetized dog at 30 mg/kg; assay type: functional, Canis lupus familiaris; method in brief: as §2
Canis familiaris [13] = test: In vivo mean arterial pressure in anesthetized dog at 30 mg/kg; assay type: functional, Canis lupus familiaris, Artery; method in brief: as §2
Canis familiaris [14] = test: In vivo efficacy against halothane/epinephrine induced arrhythmias in 4 anesthetized dogs at 1 mg/kg; assay type: functional, Canis lupus familiaris; method in brief: as §3
[15] = Compound was evaluated for half life; assay type: ADME
Canis familiaris [16] = test: In vivo PES efficacy in 8 conscious dogs (PES programmed electrical stimulation protocol); assay type: functional, Canis lupus familiaris; method in brief: as §4
Canis familiaris [17] = test: In vivo isoproterenol response in conscious dogs at 0.3 mg/kg; assay type: functional, Canis lupus familiaris; method in brief: as §1
Canis familiaris [18] = test: In vivo isoproterenol response in conscious dogs at 1.0 mg/kg; assay type: functional, Canis lupus familiaris; method in brief: as §1
Canis familiaris [19] = test: In vivo total peripheral resistance in anesthetized dog at 30 mg/kg; assay type: functional, Canis lupus familiaris; method in brief: as §2
Canis familiaris [20] = test: In vivo PES efficacy in 9 conscious dogs (PES programmed electrical stimulation protocol); assay type: functional, Canis lupus familiaris; method in brief: as §4
Canis familiaris [21] = test: In vivo efficacy against halothane/epinephrine induced arrhythmias in 6 anesthetized dogs at 3 mg/kg; assay type: functional, Canis lupus familiaris; method in brief: as §3
Canis familiaris [22] = test: In vivo efficacy against halothane/epinephrine induced arrhythmias in 4 anesthetized dogs at 3 mg/kg; assay type: functional, Canis lupus familiaris; method in brief: as §3
Mustela putorius furo [23] = organism: Mustela putorius furo; test: In vitro contractile function in isolated ferret papillary muscle at 10 uM; assay type: functional, Muscle tissue
Method in brief: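 Isolated ferret papillary muscle; drug at 10 μM. Read-out is percent change in force of contraction from the control value. Value is the average of n experiments, with the range given.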

[24] = Compound was evaluated for lethal dose in rats after intravenous administration; Range is 200-300 mg/kg; assay type: toxicity, organism-based; conditions: rat, in vivo
Canis familiaris [25] = test: In vivo efficacy against halothane/epinephrine induced arrhythmias in 2 anesthetized dogs at 0.3 mg/kg; assay type: functional, Canis lupus familiaris; method in brief: as §3
Canis familiaris [26] = test: In vivo efficacy against halothane/epinephrine induced arrhythmias in 8 anesthetized dogs at 1 mg/kg; assay type: functional, Canis lupus familiaris; method in brief: as §3
[27] = Bioavailability after oral administration of 3 mg/kg to dogs; assay type: ADME, organism-based, Canis lupus familiaris; conditions: dog, in vivo

Chain of Beta-2 adrenergic receptor (P54833 whole entry): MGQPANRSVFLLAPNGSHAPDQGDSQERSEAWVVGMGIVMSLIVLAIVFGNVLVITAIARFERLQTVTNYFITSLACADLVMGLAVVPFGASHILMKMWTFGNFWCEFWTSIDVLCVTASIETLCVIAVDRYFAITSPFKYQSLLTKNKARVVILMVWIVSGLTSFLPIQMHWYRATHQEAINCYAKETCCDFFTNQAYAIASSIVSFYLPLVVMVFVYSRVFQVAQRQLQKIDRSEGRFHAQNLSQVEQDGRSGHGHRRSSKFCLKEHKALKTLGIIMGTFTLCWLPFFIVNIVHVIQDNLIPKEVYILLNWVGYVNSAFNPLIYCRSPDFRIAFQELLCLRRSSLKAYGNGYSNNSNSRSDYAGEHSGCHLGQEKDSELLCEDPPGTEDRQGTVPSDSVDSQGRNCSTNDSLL

| Compound | IC50 [2] | C20 APD95 (Canis familiaris [1]) | Delta F (Mustela putorius furo [3]) | Response (Canis familiaris [4]) | Coronary flow (Canis familiaris [7]) | HR (Canis familiaris [9]) | Response (Canis familiaris [10]) | minimal effective dose (Canis familiaris [11]) | CO (Canis familiaris [12]) | MAP (Canis familiaris [13]) | No. effective (Canis familiaris [14]) | Response (Canis familiaris [17]) | Response (Canis familiaris [18]) | TPR (Canis familiaris [19]) | further results |
| --- | --- | --- | --- | --- | --- | --- | --- | --- | --- | --- | --- | --- | --- | --- | --- |
| CCN(CC)CC(O)COc1ccc(NS(C)(=O)=O)cc1 (stereo not given) | – | 4.8 µM | – | – | – | – | – | – | – | – | – | – | – | – | – |
| CCN(CC)CCOc1ccc(-n2ccnc2)cc1 | – | 3.4 µM | – | – | – | – | – | – | – | – | – | – | – | – | – |
| Cc1nccn1-c1ccc(OCCNCC(O)COc2ccc(N(C)S(C)(=O)=O)cc2)cc1 (stereo not given) | > 100 µM | >30 µM | -16% | – | – | – | – | – | – | – | – | – | – | – | – |
| CC(C)NCC(O)c1ccc(NS(C)(=O)=O)cc1 (racemic) [SOTALOL] | – | 18 µM | – | -79% | -51% | -51% | – | ~2 mg/kg | -61% | -42% | 4 | -72% | -42% | 78% | LV dP/dt (Canis familiaris [6]): -52%; No. effective (Canis familiaris [20]): 7; No. effective (Canis familiaris [21]): 6 |
| Cc1nccn1-c1ccc(OCCNCC(O)COc2ccc(NS(C)(=O)=O)cc2)cc1.O=P(O)(O)O (stereo not given) | 57 µM | 7.3 µM | 9% | – | – | – | – | – | – | – | – | – | – | – | – |
| CS(=O)(=O)Nc1ccc(OCC(O)CNCCOc2ccc(-n3ccnc3)cc2)cc1.Cl (stereo not given) | 47 µM | 0.4 µM | – | -74% | -29% | -49% | -78% | ~1 mg/kg | -28% | -25% | – | 30% | -0.75% | 3% | LD50 [24]: 200 mg/kg; LV dp/dt (Canis familiaris [6]): -38%; No. effective (Canis familiaris [25]): 0; No. effective (Canis familiaris [26]): 6; No. effective (Canis familiaris [16]): 8; Delta F (Mustela putorius furo [23]): 53%; bioavailability [27]: 60% |

Now from value to compound, other results behind:

| IC50 [2] | Compound | C20 APD95 (Canis familiaris [1]) | Delta F (Mustela putorius furo [3]) | Response (Canis familiaris [4]) | Coronary flow (Canis familiaris [7]) | HR (Canis familiaris [9]) | Response (Canis familiaris [10]) | minimal effective dose (Canis familiaris [11]) | CO (Canis familiaris [12]) | MAP (Canis familiaris [13]) | No. effective (Canis familiaris [14]) | Response (Canis familiaris [17]) | Response (Canis familiaris [18]) | TPR (Canis familiaris [19]) | further results |
| --- | --- | --- | --- | --- | --- | --- | --- | --- | --- | --- | --- | --- | --- | --- | --- |
| > 100 µM | CN(c1ccc(OCC(O)CNCCOc2ccc(-n3ccnc3)cc2)cc1)S(C)(=O)=O.Cl.Cl (stereo not given) | 1.4 µM | -15% | – | – | – | – | – | – | – | – | – | – | – | – |
| 100 µM | CS(=O)(=O)Nc1ccc(OC[C@@H](O)CNCCOc2ccc(-n3ccnc3)cc2)cc1.Cl | 0.8 µM | 75% | -45% | -41% | -48% | -64% | ~0.4 mg/kg | -32% | -30% | 4 | 10% | -25% | 6% | inhibition [5]: 19%; LV dP/dt (Canis familiaris [6]): -28%; No. effective (Canis familiaris [8]): 2; half-life [15]: 3 h; No. effective (Canis familiaris [16]): 7 |
| 23 µM | CC(C)(COc1ccc(-n2ccnc2)cc1)NCC(O)COc1ccc(NS(C)(=O)=O)cc1.Cl.Cl (stereo not given) | 0.5 µM | 69% | – | – | – | – | – | – | – | – | – | – | – | – |
| > 100 µM | CS(=O)(=O)Nc1ccc(OC[C@H](O)CNCCOc2ccc(-n3ccnc3)cc2)cc1.Cl | 0.8 µM | – | -6% | – | – | 41% | – | – | – | 1 | 40% | 62% | – | No. effective (Canis familiaris [22]): 1; Delta F (Mustela putorius furo [23]): 27% |
